# Published values gathered from unrelated publications.
# Compare with care: the assays were run in different laboratories.
# Read-out: cell growth or viability
Structure (SMILES),cell line,technique,time,setting,CC50
O=C(CNc1nc(NS(=O)(=O)c2ccccc2)ncc1-c1nc2ccccc2s1)c1ccc(Br)cc1,BGM,,,,220 µg/mL
C=C1CN(S(=O)(=O)c2ccc(C)cc2)CCCN(CCc2ccccc2)CCCN(S(=O)(=O)c2ccc(C)cc2)C1,HEK-293T,resazurin,72 h,,> 50 µM
CCOc1ccc(-c2nc(CNCCc3ccc(F)cc3)cs2)cc1,Huh-7,MTT,24 h,,87.8 µM
Cc1ccc(S(=O)(=O)Nc2ncc(-c3nc4ccccc4s3)c(N)n2)cc1,BGM,,,,200 µg/mL
CO[C@H]1C[C@@H](C[C@H](C)[C@H]2CC(=O)[C@@H](C)/C=C(\C)[C@H](O)[C@H](OC)C(=O)[C@@H](C)C[C@@H](C)/C=C/C=C/C=C(\C)[C@H](OC)C[C@H]3CC[C@H](C)[C@](O)(O3)C(=O)C(=O)N3CCCC[C@@H]3C(=O)O2)CC[C@@H]1OCCO (racemic),Huh-7,MTT,24 h,,15.9 µM
CCOP(=O)(OCC)[C@@H]1C[C@H](n2cc(Cn3cnc4c(N)ncnc43)nn2)ON1C (relative stereo),human T-lymphocyte,,72 h,,> 250 µM
CC(C)c1cc(Oc2c(Cl)cc(-n3nc(C#N)c(=O)[nH]c3=O)cc2Cl)n[nH]c1=O,LX-2,ATP luminescence,48 h,serum-free,> 50 µM
COc1ccc(NC(=O)N2CCCCN3C[C@H](c4ccc(C#Cc5ccccc5)cc4)[C@@H]3C2)cc1,HEK-293T,,,,25 µM
O=C(O)c1cc(-c2ccc(Br)cc2)nc2ccc(Cl)cc12,Huh-7,MTT,24 h,,89.7 µM
CCOP(=O)(OCC)[C@@H]1C[C@H](n2cc(-c3nccn3C)nn2)ON1C,human T-lymphocyte,,72 h,,> 250 µM
CC(C)Cn1c(=O)n(C)c(=O)c2c(-c3cncn3C)n(Cc3cccc4ccccc34)nc21,Huh-7,MTT,24 h,,> 200 µM
CCOP(=O)(OCC)[C@@H]1C[C@H](n2cc(C(=O)OC)nn2)ON1C (relative stereo),human T-lymphocyte,,72 h,,> 250 µM
O=C(O)CCCc1cc2cc(Cl)ccc2n1S(=O)(=O)c1ccc2ncsc2c1,LX-2,ATP luminescence,48 h,serum-free,> 40 µM
CCOP(=O)(OCC)[C@@H]1C[C@H](n2cc(-c3ccc(F)cc3F)nn2)ON1C,human T-lymphocyte,,72 h,,≥ 250 µM
O=C(CNc1nc(NS(=O)(=O)c2ccccc2)ncc1-c1nc2ccccc2s1)c1ccc(Cl)cc1,BGM,,,,220 µg/mL
CO[C@H]1/C=C/O[C@@]2(C)Oc3c(C)c(O)c4c(O)c(c(/C=N/N5CCN(C)CC5)c(O)c4c3C2=O)NC(=O)/C(C)=C\C=C[C@H](C)[C@H](O)[C@@H](C)[C@@H](O)[C@@H](C)[C@H](OC(C)=O)[C@@H]1C,Huh-7,MTT,24 h,,304 µM
CCOP(=O)(OCC)[C@@H]1C[C@H](n2cc(-c3ccccc3)nn2)ON1C,human T-lymphocyte,,72 h,,> 250 µM
O=C1O[C@H]2[C@@H]3OC(=O)c4cc(O)c(O)c(O)c4-c4c(O)c(O)c5oc(=O)c6c(c(O)c(O)c7oc(=O)c4c5c76)-c4c(cc(O)c(O)c4O)C(=O)OC[C@H]3OC(O)[C@@H]2OC(=O)c2cc(O)c(O)c(O)c2-c2c1cc(O)c(O)c2O (mixture of isomers),Huh-7,MTT,,,> 5000 µM
